Results taken from ChEMBL document CHEMBL1124416, “5-(1-piperazinyl)-1H-1,2,4-triazol-3-amines as antihypertensive agents” (1989).

Columns and labels:
Rattus norvegicus [1] = test: Effect on the cardiovascular response to norepinephrine challenge was measured in conscious spontaneously hypertensive rats administered perorally at 50 mg/kg; format: functional, Heart; settings: route oral
Rattus norvegicus [2] = test: Effect on the […] was measured in conscious spontaneously hypertensive rat administered perorally at 1 mL/100g; format: functional, Heart
Rattus norvegicus [3] = test: Effect on the cardiovascular response to epinephrine (1ug/kg, iv) challenge was measured in conscious spontaneously hypertensive rats administered perorally at 50 mg/kg; format: functional, Heart; settings: route oral
Outline: (§1)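 Male Okamoto-Aoki SHR, about 350 g, conscious, held supine with elastic tape; tail base locally anesthetized with 2% procaine sc. Control responses were recorded first. Vehicle (10 mL/kg) or compound was then given orally, and challenges were repeated 1 h later. Challenges were a 75° tilt for 30 s and iv agonists (epinephrine 1 or 2 μg/kg). Read-out was change in MABP (mmHg); paired Student's t test.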

Rattus norvegicus [4] = test: The antihypertensive activity was assessed by measuring the mean arterial blood pressure in rats when administered at 50 mg/kg; format: functional
Outline: (§2)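 16-week-old male SH rats (Okamoto) were dosed by oral gavage in 3% starch in normal saline (2 mL/kg), plus an oral saline load of 25 mL/kg. They were redosed at 24 h without the saline load. MABP and HR were taken by direct femoral arterial puncture under local anesthesia 4 h after the second dose. HR was rounded to 10 bpm.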

Rattus norvegicus [5] = test: Effect on the cardiovascular response to epinephrine (1ug/kg, iv) challenge was measured in conscious spontaneously hypertensive rats administered perorally at 1 mL/100g; format: functional, Heart; outline: as §1
Rattus norvegicus [6] = test: Effect on the cardiovascular response to tilt challenge was measured in conscious spontaneously hypertensive rats administered perorally at 1 mL/100g; format: functional, Heart; outline: as §1
Rattus norvegicus [7] = test: Effect on the cardiovascular response to ACH challenge was measured in conscious spontaneously hypertensive rats administered perorally at 8 mL/100 g; format: functional, Heart
Rattus norvegicus [8] = test: Effect on the cardiovascular response to angiotensin II challenge was measured in conscious spontaneously hypertensive rats administered perorally at 8 mL/100 g; format: functional, Heart
Rattus norvegicus [9] = test: Effect on the cardiovascular response to DMPP challenge was measured in conscious spontaneously hypertensive rats administered perorally at 50 mg/kg; format: functional, Heart; settings: route oral
Rattus norvegicus [10] = test: Effect on the cardiovascular response to epinephrine (2ug/kg, iv) challenge was measured in conscious spontaneously hypertensive rats administered perorally at 1 mL/100g; format: functional, Heart; outline: as §1
Rattus norvegicus [11] = test: Effect on the cardiovascular response to tyramine challenge was measured in conscious spontaneously hypertensive rats administered perorally at 50 mg/kg; format: functional, Heart; settings: route oral
Rattus norvegicus [12] = test: Effect on the cardiovascular response to norepinephrine challenge was measured in conscious spontaneously hypertensive rats administered perorally at 1 mL/100g; format: functional, Heart
Rattus norvegicus [13] = test: Effect on the cardiovascular response to ACH challenge was measured in conscious spontaneously hypertensive rats administered perorally at 1 mL/100g; format: functional, Heart
Rattus norvegicus [14] = test: Effect on the cardiovascular response to isoproterenol challenge was measured in conscious spontaneously hypertensive rats administered perorally at 50 mg/kg; format: functional, Heart; settings: route oral
Rattus norvegicus [15] = test: Effect on the cardiovascular response to DMPP challenge was measured in conscious spontaneously hypertensive administered perorally rats at 1 mL/100g; format: functional, Heart
Rattus norvegicus [16] = test: Effect on the cardiovascular response to isoproterenol challenge was measured in conscious spontaneously hypertensive rats administered perorally at 1 mL/100g; format: functional, Heart
Rattus norvegicus [17] = test: Assessment of antihypertensive activity at 100 mg/kg administered perorally by measuring the heart rate in rats; format: functional; settings: route oral
Rattus norvegicus [18] = test: Effect on the cardiovascular response to angiotensin II challenge was measured in conscious spontaneously hypertensive rats administered perorally at 1 mL/100g; format: functional, Heart
Rattus norvegicus [19] = test: Effect on the cardiovascular response to epinephrine (2ug/kg, iv) challenge was measured in conscious spontaneously hypertensive rats administered perorally at 50 mg/kg; format: functional, Heart; settings: route oral; outline: as §1
Rattus norvegicus [20] = test: Effect on the cardiovascular response to ACH challenge was measured in conscious spontaneously hypertensive rats administered perorally at 50 mg/kg; format: functional, Heart; settings: route oral
Rattus norvegicus [21] = test: The antihypertensive activity was assessed by measuring the heart rate in rats when administered at 25 mg/kg; format: functional; outline: as §2
Rattus norvegicus [22] = test: Effect on the cardiovascular response to tilt challenge was measured in conscious spontaneously hypertensive rats administered perorally at 50 mg/kg; format: functional, Heart; settings: route oral; outline: as §1
Rattus norvegicus [23] = organism: Rattus norvegicus; format: functional, Artery; settings: dose 100 mg/kg; route oral
Rattus norvegicus [24] = test: The antihypertensive activity was assessed by measuring the heart rate in rats when administered at 50 mg/kg; format: functional; outline: as §2
Rattus norvegicus [25] = test: Effect on the cardiovascular response to angiotensin II challenge was measured in conscious spontaneously hypertensive rats administered perorally at 50 mg/kg; format: functional, Heart; settings: route oral
Rattus norvegicus [26] = test: The antihypertensive activity was assessed by measuring the mean arterial blood pressure in rats when administered at 25 mg/kg; format: functional; outline: as §2
Rattus norvegicus [27] = test: Effect on the cardiovascular response to isoproterenol challenge was measured in conscious spontaneously hypertensive rats administered perorally at 8 mL/100 g; format: functional, Heart
Rattus norvegicus [28] = test: Effect on the cardiovascular response to norepinephrine challenge was measured in conscious spontaneously hypertensive rats administered perorally at 8 mL/100 g; format: functional, Heart
Rattus norvegicus [29] = test: Effect on the cardiovascular response to tyramine challenge was measured in conscious spontaneously hypertensive rats administered perorally at 8 mL/100 g; format: functional, Heart

`Nc1n[nH]c(N2CCN(Cc3cccc(Cl)c3)CC2)n1` gave an MABP (Rattus norvegicus [1]) of 63 delta mmHg, an MABP (Rattus norvegicus [2]) of 34.5 delta mmHg and an MABP (Rattus norvegicus [3]) of 29 delta mmHg. It also gave an MABP (Rattus norvegicus [4]) of 113 mmHg, an MABP (Rattus norvegicus [5]) of 28.8 delta mmHg and an MABP (Rattus norvegicus [6]) of 17.3 delta mmHg. It also gave an MABP (Rattus norvegicus [7]) of -68.5 delta mmHg, an MABP (Rattus norvegicus [8]) of 55 delta mmHg and an MABP (Rattus norvegicus [9]) of 30.3 delta mmHg. It also gave an MABP (Rattus norvegicus [10]) of 37.3 delta mmHg, an MABP (Rattus norvegicus [11]) of 34.8 delta mmHg and an MABP (Rattus norvegicus [12]) of 45.8 delta mmHg. It also gave an MABP (Rattus norvegicus [13]) of -54.5 delta mmHg, an MABP (Rattus norvegicus [14]) of -46.7 delta mmHg and an MABP (Rattus norvegicus [15]) of 52.5 delta mmHg. For the same compound, the MABP (Rattus norvegicus [16]) was -38.5 delta mmHg, the HR (Rattus norvegicus [17]) was 300 beats min-1 and the MABP (Rattus norvegicus [18]) was 49 delta mmHg. For the same compound, the MABP (Rattus norvegicus [19]) was 50.7 delta mmHg, the MABP (Rattus norvegicus [20]) was -47 delta mmHg and the HR (Rattus norvegicus [21]) was 440 beats min-1. The MABP (Rattus norvegicus [22]) was 9.3 delta mmHg, the MABP (Rattus norvegicus [23]) was 89 mmHg and the HR (Rattus norvegicus [24]) was 440 beats min-1. It also gave an MABP (Rattus norvegicus [25]) of 70.2 delta mmHg, an MABP (Rattus norvegicus [26]) of 132 mmHg and an MABP (Rattus norvegicus [27]) of -49.8 delta mmHg. The MABP (Rattus norvegicus [28]) was 47.8 delta mmHg and the MABP (Rattus norvegicus [29]) was 35.3 delta mmHg.
